From ChEMBL document CHEMBL3271990, “Ergot alkaloids. New ergolines as selective dopaminergic stimulants” (1978)
Activity calls are given as the source filed them. No cut-off for these calls is given here.

Tests used:
Rattus norvegicus [1] = experiment: Induction of turning toward intact side in OFA rat model with 6-OH-DA-induced unilateral degeneration of nigrostriatal tract at 1 mg/kg, ip; type: functional, organism-based; set-up: dose 1 mg/kg
Rattus norvegicus [2] = experiment: Induction of stereotypy in OFA rat at 30 mg/kg, ip measured every 30 mins for 2 hrs followed by every 60 mins for 7 hrs; type: functional, organism-based; set-up: dose 30 mg/kg
In short: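 Male OFA rats (180-250 g), each in its own cylinder with a wire-netting floor, acclimatized 30 min, then dosed. Observed every 30 min for 2 h, then every 60 min up to 7 h total. Six rats per dose. Sniffing, licking and biting scored with the Costall et al. system and summed as total activity per rat over 0-7 h.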

Rattus norvegicus [3] = experiment: Inhibition of serum prolactin in sc dosed rat after 4 hrs by RIA; type: functional
In short: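 Serum prolactin measured by RIA 4 h after sc dosing, expressed as NIH-RP. ED50 calculated from dose-response relationships.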

Rattus norvegicus [4] = experiment: Inhibition of ovum implantation in sc dosed inseminated rat; type: functional
In short: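 Inseminated rats dosed sc. ED value for inhibition of ovum implantation.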

Rattus norvegicus [5] = experiment: Induction of stereotypy in OFA rat at 10 mg/kg, sc measured every 30 mins for 2 hrs followed by every 60 mins for 7 hrs; type: functional, organism-based; set-up: dose 10 mg/kg
In short: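 Male OFA rats (180-250 g), housed singly in cylinders with wire-netting floor, acclimatized 30 min before dosing. Behaviour observed every 30 min for 2 h, then every 60 min up to 7 h total. Stereotypy (sniffing, licking, biting) scored on Costall et al. scale; total score per rat over 0-7 h. Six rats per dose.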

## CN1C[C@@H](CC#N)C[C@H]2c3cccc4[nH]cc(c34)C[C@H]21
Rattus norvegicus [1]
  Activity: Active
Rattus norvegicus [2]
  Activity: Active

## CN1C[C@H](CC#N)C[C@@H]2c3cccc4[nH]cc(c34)C[C@H]21
Rattus norvegicus [1]
  Activity: Active
Rattus norvegicus [3]
  ED50: 0.06 mg/kg
Rattus norvegicus [4]
  ED50: 1 mg/kg

## CC(C)C[C@H]1C(=O)N2CCC[C@H]2[C@]2(O)O[C@](NC(=O)[C@@H]3C=C4c5cccc6[nH]c(Br)c(c56)C[C@H]4N(C)C3)(C(C)C)C(=O)N12 [BROMOCRIPTINE]
Rattus norvegicus [2]
  Activity: Active
Rattus norvegicus [3]
  ED50: 0.007 mg/kg
Rattus norvegicus [4]
  ED50: 0.75 mg/kg

## CN1C[C@H](CSc2ccccn2)C=C2c3cccc4[nH]cc(c34)C[C@H]21 [TIOMERGINE]
Rattus norvegicus [1]
  Activity: Active
Rattus norvegicus [3]
  ED50: 1.47 mg/kg
Rattus norvegicus [4]
  ED50: 11.5 mg/kg

## CN1C[C@H](CC#N)C[C@@H]2c3cccc4[nH]c(Cl)c(c34)C[C@H]21 [LERGOTRILE]
Rattus norvegicus [1]
  Activity: Active
Rattus norvegicus [2]
  Activity: Active
Rattus norvegicus [3]
  ED50: 0.08 mg/kg
Rattus norvegicus [4]
  ED50: 2 mg/kg

## CN1CCc2cccc3c2[C@H]1Cc1ccc(O)c(O)c1-3
Rattus norvegicus [5]
  Activity: Active

## CN1C[C@@H](CC#N)C[C@@H]2c3cccc4[nH]cc(c34)C[C@H]21 [DELERGOTRILE]
Rattus norvegicus [1]
  Activity: Active
Rattus norvegicus [2]
  Activity: Active
Rattus norvegicus [3]
  ED50: 0.06 mg/kg
Rattus norvegicus [4]
  ED50: 3 mg/kg
